Results on three compounds are retold here after ChEMBL document CHEMBL5653631, “A Potent and Selective ULK1 Inhibitor Suppresses Autophagy and Sensitizes Cancer Cells to Nutrient Stress” (iScience, 2018).

Test [1] concerns the target T1, G protein-coupled receptor kinase 3 (Homo sapiens) (UniProt P35626).
T1 sequence (whole entry): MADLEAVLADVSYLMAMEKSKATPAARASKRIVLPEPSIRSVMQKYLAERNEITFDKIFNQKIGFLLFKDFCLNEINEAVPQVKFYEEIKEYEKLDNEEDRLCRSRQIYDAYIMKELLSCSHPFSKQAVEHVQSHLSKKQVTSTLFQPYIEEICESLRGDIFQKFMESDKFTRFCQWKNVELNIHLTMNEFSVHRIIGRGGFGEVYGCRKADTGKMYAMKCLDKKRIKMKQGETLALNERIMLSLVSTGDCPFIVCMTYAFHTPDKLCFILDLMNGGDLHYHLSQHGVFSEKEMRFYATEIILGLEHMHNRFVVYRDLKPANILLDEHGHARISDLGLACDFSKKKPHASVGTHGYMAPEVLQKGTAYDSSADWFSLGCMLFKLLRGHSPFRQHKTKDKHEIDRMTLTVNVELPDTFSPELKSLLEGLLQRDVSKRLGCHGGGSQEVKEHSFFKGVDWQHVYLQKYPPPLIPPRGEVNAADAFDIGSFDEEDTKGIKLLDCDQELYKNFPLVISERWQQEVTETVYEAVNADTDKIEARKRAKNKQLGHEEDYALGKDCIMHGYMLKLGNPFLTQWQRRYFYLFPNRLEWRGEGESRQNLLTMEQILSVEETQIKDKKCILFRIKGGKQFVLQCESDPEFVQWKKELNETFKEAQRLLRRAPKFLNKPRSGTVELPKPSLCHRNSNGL
Nature of the test: Inhibition of human recombinant BARK2 at 40 nM in presence of ATP by radiometric assay relative to control. A digest of the protocol: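 Part of a radiometric in vitro activity panel of 327 recombinant human kinases. Each kinase was tested in duplicate at one inhibitor concentration. Activity remaining was expressed as a percentage of the vehicle control, and percent inhibition was taken as 100 minus that value.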

Test [2] deals with LIM domain kinase 1 (Homo sapiens) (UniProt P53667). Kind of test: Inhibition of human recombinant LIMK1 at 40 nM in presence of ATP by radiometric assay relative to control.
Test [3] deals with T2, NUAK family SNF1-like kinase 2 (Homo sapiens) (UniProt Q9H093).
T2 sequence (whole entry): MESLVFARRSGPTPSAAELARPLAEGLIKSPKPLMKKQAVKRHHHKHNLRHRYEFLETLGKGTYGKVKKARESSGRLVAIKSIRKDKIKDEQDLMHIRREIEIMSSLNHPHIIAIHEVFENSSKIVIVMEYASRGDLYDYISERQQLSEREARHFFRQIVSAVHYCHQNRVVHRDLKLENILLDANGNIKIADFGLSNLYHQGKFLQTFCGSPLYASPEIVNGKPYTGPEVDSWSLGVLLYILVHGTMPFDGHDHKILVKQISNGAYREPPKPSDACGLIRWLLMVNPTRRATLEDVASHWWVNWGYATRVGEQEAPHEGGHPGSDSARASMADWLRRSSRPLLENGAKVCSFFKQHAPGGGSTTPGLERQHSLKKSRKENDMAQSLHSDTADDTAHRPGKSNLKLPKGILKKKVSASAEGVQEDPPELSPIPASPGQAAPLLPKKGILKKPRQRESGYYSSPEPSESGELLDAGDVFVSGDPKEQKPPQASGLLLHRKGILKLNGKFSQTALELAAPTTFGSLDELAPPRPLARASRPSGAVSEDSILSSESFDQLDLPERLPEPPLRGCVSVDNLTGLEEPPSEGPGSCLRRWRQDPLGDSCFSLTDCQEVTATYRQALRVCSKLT
Nature of the test: Inhibition of human recombinant NuaK2 at 40 nM in presence of ATP by radiometric assay relative to control.

For test [4], the target named is RAC-gamma serine/threonine-protein kinase (Homo sapiens) (UniProt Q9Y243). Kind of test: Inhibition of human recombinant AKT3 at 40 nM related to control ULK1. A digest of the protocol:
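Radiometric activity assays in a panel of 327 human recombinant kinases, each run in duplicate at one inhibitor concentration. Activity remaining is expressed as percent of vehicle control, and percent inhibition is calculated as 100% minus percent activity remaining.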

In test [5] the target is T3, Tyrosine-protein kinase receptor TYRO3 (Homo sapiens) (UniProt Q06418).
T3 sequence (whole entry): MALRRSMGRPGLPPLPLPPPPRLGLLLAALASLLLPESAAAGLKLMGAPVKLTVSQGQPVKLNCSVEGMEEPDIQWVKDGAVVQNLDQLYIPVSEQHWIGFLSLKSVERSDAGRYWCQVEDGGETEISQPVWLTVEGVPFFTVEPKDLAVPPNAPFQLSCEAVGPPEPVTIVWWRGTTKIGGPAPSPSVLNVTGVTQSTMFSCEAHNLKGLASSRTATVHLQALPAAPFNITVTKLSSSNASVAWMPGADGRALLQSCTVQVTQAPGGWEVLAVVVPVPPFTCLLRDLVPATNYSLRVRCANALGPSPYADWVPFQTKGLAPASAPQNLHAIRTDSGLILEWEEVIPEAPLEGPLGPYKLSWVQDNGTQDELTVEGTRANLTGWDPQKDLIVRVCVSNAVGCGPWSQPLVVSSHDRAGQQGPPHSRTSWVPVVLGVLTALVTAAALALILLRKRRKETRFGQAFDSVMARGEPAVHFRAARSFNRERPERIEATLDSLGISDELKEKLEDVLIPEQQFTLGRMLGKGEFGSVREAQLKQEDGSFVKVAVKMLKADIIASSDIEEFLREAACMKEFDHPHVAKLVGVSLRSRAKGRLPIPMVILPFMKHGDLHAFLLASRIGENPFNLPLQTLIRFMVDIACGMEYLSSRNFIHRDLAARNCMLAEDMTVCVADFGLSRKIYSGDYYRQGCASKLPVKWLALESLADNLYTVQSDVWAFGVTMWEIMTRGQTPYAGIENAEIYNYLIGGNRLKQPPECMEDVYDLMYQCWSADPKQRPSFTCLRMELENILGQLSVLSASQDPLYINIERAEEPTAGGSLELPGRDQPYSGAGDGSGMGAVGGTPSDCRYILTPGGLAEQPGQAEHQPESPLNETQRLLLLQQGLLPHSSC
Kind of test: Inhibition of human recombinant TYRO3 at 500 nM in presence of ATP by radiometric assay relative to control.

Test [6] addresses NT-3 growth factor receptor (Homo sapiens) (UniProt Q16288). Kind of test: Inhibition of human recombinant TRKC at 500 nM related to control ULK1.
The species entered for another test is Homo sapiens. Nature of the test: Inhibition of human recombinant p70S6K at 15 nM in presence of ATP by radiometric assay relative to control.

The structures appear in SMILES notation.

NT-3 growth factor receptor (Homo sapiens), sequence (Q16288 32-839 limits assumed): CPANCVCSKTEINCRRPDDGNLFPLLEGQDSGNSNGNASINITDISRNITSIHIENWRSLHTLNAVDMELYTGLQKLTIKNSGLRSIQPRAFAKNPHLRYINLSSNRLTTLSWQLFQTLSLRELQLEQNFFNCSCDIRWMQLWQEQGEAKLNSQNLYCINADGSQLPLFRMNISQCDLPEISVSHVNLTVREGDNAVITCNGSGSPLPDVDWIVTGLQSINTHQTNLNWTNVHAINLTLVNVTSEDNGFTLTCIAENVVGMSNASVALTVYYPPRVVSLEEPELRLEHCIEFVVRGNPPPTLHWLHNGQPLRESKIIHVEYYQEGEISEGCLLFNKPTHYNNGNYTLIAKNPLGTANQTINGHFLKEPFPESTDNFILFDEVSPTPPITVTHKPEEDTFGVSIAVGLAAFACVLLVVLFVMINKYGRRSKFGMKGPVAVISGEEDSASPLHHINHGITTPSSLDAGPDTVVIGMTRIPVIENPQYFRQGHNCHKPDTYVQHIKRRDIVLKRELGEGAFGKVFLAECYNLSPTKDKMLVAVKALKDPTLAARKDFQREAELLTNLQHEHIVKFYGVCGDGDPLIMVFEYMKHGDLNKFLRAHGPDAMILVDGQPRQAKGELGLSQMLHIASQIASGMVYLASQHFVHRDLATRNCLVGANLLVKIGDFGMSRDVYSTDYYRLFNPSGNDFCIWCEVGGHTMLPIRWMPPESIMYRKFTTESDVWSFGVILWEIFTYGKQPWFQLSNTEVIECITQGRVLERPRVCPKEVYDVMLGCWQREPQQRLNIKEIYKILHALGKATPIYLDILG
LIM domain kinase 1 (Homo sapiens), sequence (P53667 whole entry, looked up, the tested form may be a part): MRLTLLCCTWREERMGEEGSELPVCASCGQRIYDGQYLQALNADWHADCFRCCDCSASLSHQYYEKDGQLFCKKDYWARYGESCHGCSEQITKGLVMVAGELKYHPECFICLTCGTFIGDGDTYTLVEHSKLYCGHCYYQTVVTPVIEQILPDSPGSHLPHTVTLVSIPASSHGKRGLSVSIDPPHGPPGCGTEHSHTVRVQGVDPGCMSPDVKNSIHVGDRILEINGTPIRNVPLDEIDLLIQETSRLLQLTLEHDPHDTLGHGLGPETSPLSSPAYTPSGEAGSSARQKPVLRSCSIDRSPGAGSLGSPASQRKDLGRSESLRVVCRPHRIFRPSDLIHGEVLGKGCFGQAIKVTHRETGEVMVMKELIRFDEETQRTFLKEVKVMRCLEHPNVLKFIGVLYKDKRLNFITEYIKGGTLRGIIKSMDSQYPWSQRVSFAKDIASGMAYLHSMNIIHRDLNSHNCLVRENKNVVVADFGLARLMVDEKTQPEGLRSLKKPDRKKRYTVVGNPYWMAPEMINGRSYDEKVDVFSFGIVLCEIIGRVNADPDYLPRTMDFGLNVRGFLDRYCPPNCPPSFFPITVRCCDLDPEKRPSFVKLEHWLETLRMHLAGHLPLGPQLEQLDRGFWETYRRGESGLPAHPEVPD
RAC-gamma serine/threonine-protein kinase (Homo sapiens), sequence (Q9Y243 whole entry): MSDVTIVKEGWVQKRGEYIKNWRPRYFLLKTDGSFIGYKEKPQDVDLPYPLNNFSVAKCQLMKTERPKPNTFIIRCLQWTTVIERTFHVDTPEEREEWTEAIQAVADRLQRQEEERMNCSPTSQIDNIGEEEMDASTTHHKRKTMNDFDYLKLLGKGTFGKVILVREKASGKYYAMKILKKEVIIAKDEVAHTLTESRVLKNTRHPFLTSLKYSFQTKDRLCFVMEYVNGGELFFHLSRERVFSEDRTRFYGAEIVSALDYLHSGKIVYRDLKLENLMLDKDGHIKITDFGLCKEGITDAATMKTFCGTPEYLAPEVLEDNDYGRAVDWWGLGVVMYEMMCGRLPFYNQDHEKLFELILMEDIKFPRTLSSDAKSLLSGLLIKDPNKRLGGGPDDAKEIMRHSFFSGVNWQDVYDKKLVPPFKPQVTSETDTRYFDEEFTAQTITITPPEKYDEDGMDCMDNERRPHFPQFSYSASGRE

For `O=C(N[C@@H](C1CC1)C(F)(F)F)c1cc(-c2cnn3cc(-c4ccc(F)cc4)cnc23)cs1`, the inhibition in test [1] came out at 7%; in test [2], 15%; in test [3], 3%. The fold change (FC) in test [4] is 0.03.

Take `CNC(=O)c1ccccc1Oc1nc(Nc2cc(OC)c(OC)c(OC)c2)ncc1Br`: the inhibition in test [5] was found to be 10%. Moreover, the fold change (FC) in test [6] was 0.

Consider `CC(C)[C@H](NC(=O)c1cc(-c2cnn3cc(-c4ccc(OCCN5CCCCC5)cc4)cnc23)cs1)C(F)(F)F`, for which the inhibition in the test listed under Homo sapiens worked out at 17%.
